Experimental data gathered from unrelated publications.
Observed: cell growth or viability

CC(C)(C)c1cc([N+](=O)[O-])cc(C=O)c1O  CC50 (TZM-bl; resazurin): > 12.5 µM
CCCCCCCCC(=O)OC[C@H]1O[C@@](C#N)(c2ccc3c(N)ncnn23)[C@H](O)[C@@H]1O  CC50 (HEp-2; CCK-8; 5 days): 45.5 µM
CC(=O)OC[C@H]1O[C@@H]([S-])[C@H](OC(C)=O)[C@@H](OC(C)=O)[C@@H]1OC(C)=O.CCP(CC)CC.[Au+]  CC50 (THP-1; ATP luminescence; 72 h): 2.83 µM
[N-]=[N+]=N[C@]1(CO)O[C@@H](n2ccc(N)nc2=O)[C@@H](F)[C@@H]1O  CC50 (Calu-3; ATP luminescence; 72 h): > 50 µM
CCOC(=O)c1cc(O)c(O)c(O)c1  CC50 (MDBK; MTT; 72 h): > 256 µg/mL
O=C1CCC(N2C(=O)c3cccc(NCc4cn(Cc5ccc(-c6nc7cc(-c8ccccc8)ccn7c6Nc6ccc(C(=O)O)cc6)cc5)nn4)c3C2=O)C(=O)N1 (centres unmarked)  CC50 (MCF7; 72 h): 105 µM
NC(=O)c1ncn([C@@H]2O[C@H](CO)[C@@H](O)[C@H]2O)n1  CC50 (HEp-2; CCK-8; 5 days): 176 µM
COc1cccc(C=NNC(=S)NN)c1OC  CC50 (TZM-bl; resazurin): > 12.5 µM
Nc1ccn([C@@H]2O[C@H](CO)[C@@H](O)C2(F)F)c(=O)n1  viability (MCF7; MTT; 2.5 µg/mL; 24 h): 51.3%
N#C[C@@]1(c2ccc3c(N)ncnn23)O[C@H](COC(=O)C2CCC(F)CC2)[C@@H](O)[C@H]1O (some centres unmarked)  CC50 (HEp-2; CCK-8; 5 days): 53.3 µM
CN(Cc1cn(Cc2ccc(-c3nc4cc(-c5ccccc5)ccn4c3Nc3ccc(C(=O)O)cc3)cc2)nn1)c1cccc2c1C(=O)N(C1CCC(=O)NC1=O)C2=O (centres unmarked)  CC50 (MCF7; 72 h): 129 µM
